A short description of data set [1]: Oral absorption expressed as peak plasma conc (Cmax) after oral dosing of 50 mg/kg in rat. In kind it is ADME, organism-based. Details: dose 50 mg/kg, route oral. The method, boiled down:
(§1)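 Rats given compound orally at 50 mg/kg. Serial 200 μL blood samples drawn from the tail vein into heparin-coated microhematocrit tubes at selected times. Red cells removed at once by centrifugation; plasma stored at -80 °C, proteins precipitated with acetonitrile, drug measured by HPLC. Absorption reported as peak plasma concentration (Cmax) and AUC extrapolated to infinity.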

Data set [2] is described as follows: Oral absorption expressed as Area under curve was determined. The data set is classed as ADME. The arrangement: concentration or dose not given beside the values. The method, boiled down: as §1
In data set [3] the target is Endothelin receptor, ET-A/ET-B (Homo sapiens) (UniProt P24530+P25101). Description: Relative affinity for human ETA over ETB receptors. The data set is classed as protein assay.
The target in data set [4] is T1, Endothelin-1 receptor (Homo sapiens, UniProt P25101).
T1 sequence (P25101 whole entry): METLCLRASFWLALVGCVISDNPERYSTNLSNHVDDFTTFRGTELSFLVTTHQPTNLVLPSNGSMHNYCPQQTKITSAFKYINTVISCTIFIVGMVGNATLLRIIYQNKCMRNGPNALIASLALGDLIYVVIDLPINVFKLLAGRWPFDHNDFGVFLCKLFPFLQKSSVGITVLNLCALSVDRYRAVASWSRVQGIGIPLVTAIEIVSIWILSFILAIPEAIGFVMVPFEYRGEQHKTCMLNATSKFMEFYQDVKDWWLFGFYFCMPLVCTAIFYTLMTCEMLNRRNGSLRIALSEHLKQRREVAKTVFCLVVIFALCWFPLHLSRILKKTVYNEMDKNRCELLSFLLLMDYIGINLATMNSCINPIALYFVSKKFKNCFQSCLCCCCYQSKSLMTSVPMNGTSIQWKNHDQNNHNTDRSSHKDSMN
Put plainly: Inhibitory concentration was determined against selective Endothelin A receptor.

A short description of data set [5]: Oral bioavailability in rat. As to conditions: in vivo. The data set is classed as ADME, organism-based.
The nature of data set [6]: Half life period in plasma was determined. In kind it is ADME, cell-free.
Data set [7] in a line: Oral bioavailability was evaluated in cat. The data set is classed as ADME, organism-based, Felis catus. As to conditions: in vivo.
Data set [8] in a line: Oral bioavailability was evaluated in dog. The data set is classed as ADME, organism-based, Canis lupus familiaris. The settings on record: in vivo.

Molecules are shown by their SMILES.

A word on the Cmax: it is the maximum level reached in the sampled fluid or tissue. In general, AUC refers to the area under the concentration-time curve, a measure of exposure. As a reminder, the IC50 is the point on the concentration scale where inhibition reaches its midpoint. For orientation: bioavailability means the share of a dose that reaches the circulation, judged against a reference dose that is usually intravenous. By half-life is commonly meant the time in which the quantity being followed falls by half.

Sequence of Endothelin receptor, ET-A/ET-B (Homo sapiens) (P24530 whole entry, looked up, one chain of several): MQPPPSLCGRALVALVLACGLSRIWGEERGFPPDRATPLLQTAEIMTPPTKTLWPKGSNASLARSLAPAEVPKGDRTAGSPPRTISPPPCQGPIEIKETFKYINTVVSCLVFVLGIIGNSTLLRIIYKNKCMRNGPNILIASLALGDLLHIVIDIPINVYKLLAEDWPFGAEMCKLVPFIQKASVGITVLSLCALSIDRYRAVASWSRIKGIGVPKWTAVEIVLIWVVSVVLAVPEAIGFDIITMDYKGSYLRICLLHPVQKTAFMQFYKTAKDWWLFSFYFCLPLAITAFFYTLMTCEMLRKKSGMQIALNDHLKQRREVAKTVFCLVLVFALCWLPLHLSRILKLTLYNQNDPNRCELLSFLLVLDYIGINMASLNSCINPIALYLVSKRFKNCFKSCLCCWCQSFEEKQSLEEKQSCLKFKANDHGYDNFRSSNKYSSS

For the compound `Cc1cc(C)c(NC(=O)c2sccc2S(=O)(=O)Nc2onc(C)c2Cl)c(C(=O)C(C)C)c1`, the Cmax in data set [1] was 59200 ng/mL. Further, in data set [2], the exposure (AUC) was 298 µg·h/mL. In data set [3], the Selectivity stood at 14000. In addition, the IC50 in data set [4] worked out at 0.12 nM.

In data set [3], `Cc1noc(NS(=O)(=O)c2ccsc2C(=O)Cc2ccc3c(c2)OCO3)c1Cl` displayed a Selectivity of 300.

As for `Cc1ccc(NC(=O)c2sccc2S(=O)(=O)Nc2onc(C)c2Cl)cc1`, in data set [3], the Selectivity came out at 940.

Compound `Cc1cc2c(cc1CC(=O)c1sccc1S(=O)(=O)Nc1onc(C)c1Cl)OCO2` registered a Selectivity in data set [3] of 7000.

In turn, `Cc1cc(C)c(NC(=O)c2sccc2S(=O)(=O)Nc2noc(C)c2Cl)c(C)c1CC#N` had a Cmax in data set [1] of 53900 ng/mL. The compound also yielded an AUC in data set [2] of 171 µg·h/mL. Further, in data set [3], the Selectivity came out at 8500. In addition, the IC50 in data set [4] came out at 0.1 nM.

Turning to `Cc1cc(C)c(NC(=O)c2sccc2S(=O)(=O)Nc2onc(C)c2C)c(C)c1CC#N`, the highest level in data set [1] (Cmax) was 13000 ng/mL. The AUC in data set [2] stood at 45.8 µg·h/mL. This compound also showed a Selectivity in data set [3] of 14600. The compound also had an IC50 in data set [4] of 0.17 nM.

As for `Cc1cc(C)c(NC(=O)c2sccc2S(=O)(=O)Nc2onc(C)c2Cl)c(C)c1O`, in data set [1], the Cmax is 48200 ng/mL. This compound displayed an AUC in data set [2] of 118 µg·h/mL. This compound also gave a Selectivity in data set [3] of 10900. This compound also gave an IC50 in data set [4] of 0.19 nM.

In turn, `Cc1cc2c(cc1CC(=O)c1sccc1S(=O)(=O)Nc1onc(C)c1C)OCO2` displayed a bioavailability in data set [5] of roughly 100%. In data set [3], this compound had a Selectivity of 10000.

The compound `CCc1cc(C)cc(C)c1NC(=O)c1sccc1S(=O)(=O)Nc1onc(C)c1Cl` returned a Cmax in data set [1] of 21800 ng/mL. In addition, in data set [2], the AUC turned out to be 47 µg·h/mL. Also, in data set [4], inhibition was half-maximal at 0.43 nM (IC50).

As for `Cc1noc(NS(=O)(=O)c2ccsc2C(=O)Nc2ccc3c(c2)OCO3)c1Br`, the Selectivity in data set [3] was 500.

As to `CC(=O)c1cc2c(cc1NC(=O)c1sccc1S(=O)(=O)Nc1onc(C)c1Cl)OCO2`, the bioavailability in data set [5] was 27%. For the same compound, in data set [3], the Selectivity worked out at 3000.

For `Cc1noc(NS(=O)(=O)c2ccsc2C(=O)Nc2cc3c(cc2C#N)OCO3)c1Cl`, the bioavailability in data set [5] worked out at 8%. The Selectivity in data set [3] came to 12000.

`Cc1cc(C)c(NC(=O)c2sccc2S(=O)(=O)Nc2onc(C)c2Cl)c(C)c1` had a Cmax in data set [1] of 35900 ng/mL. The compound also showed an AUC in data set [2] of 103 µg·h/mL. Further, in data set [3], the Selectivity stood at 7000. In addition, in data set [4], half-maximal inhibition (IC50) required 0.17 nM.

`Cc1cc(C)c(NC(=O)c2sccc2S(=O)(=O)Nc2onc(C)c2Cl)c(C)c1CC#N` gave a Cmax in data set [1] of 42000 ng/mL. In data set [2], this compound registered an AUC of 59.9 µg·h/mL. Also, the Selectivity in data set [3] was determined as 32900.

As for `Cc1cc(C)c(CC(=O)c2sccc2S(=O)(=O)Nc2onc(C)c2Cl)c(C)c1O`, the concentration in data set [1] peaked (Cmax) at 2600 ng/mL. Also, the AUC in data set [2] amounted to 15.8 µg·h/mL. The Selectivity in data set [3] amounted to 10800. The IC50 in data set [4] was 0.14 nM.

Compound `CC(=O)c1cc(C)cc(C)c1NC(=O)c1sccc1S(=O)(=O)Nc1onc(C)c1Cl` showed a half-life in data set [6] of 4 h. Moreover, the values for the bioavailability in data set [7], in data set [8] and in data set [5] were 42%, 70% and 25%, respectively. Besides, in data set [1], the Cmax stood at 57600 ng/mL. In addition, the AUC in data set [2] came out at 272 µg·h/mL. Also, in data set [3], the Selectivity came to 442000. Moreover, the IC50 in data set [4] came to 0.04 nM.

The values above are taken from ChEMBL document CHEMBL1134651, “Acyl substitution at the ortho position of anilides enhances oral bioavailability of thiophene sulfonamides: TBC3214, an ETA selective endothelin antagonist” (J Med Chem, 2001).
